Results reported in publication PMC2099187 (The Journal of Cell Biology, 2007).

Columns and labels:
A549 cells = assay: Resensitization of ATII-induced Ca2+ signaling; format: cell-based, human; conditions: ATII 1 μM 1 h, 1 h recovery; SM-19712 10 μM; endogenous AT1AR and ECE-1
How it was run: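 A549 cells (native AT1AR, ECE-1) were loaded with Fura-2AM for [Ca2+]i at 37°C. They were preincubated with ATII 1 μM or vehicle (1 h, 37°C), washed, recovered 1 h, then rechallenged with ATII 1 μM. SM-19712 10 μM or DMSO was preincubated 20–60 min and kept throughout. Response was expressed as % of vehicle-treated cells.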

HEK-CLR-RAMP1 cells = assay: Endocytosis and degradation of internalized 125I-His8-CGRP; format: cell-based, human; conditions: 30 min after internalization; SM-19712 10 μM, bafilomycin A1 0.15 or 1 μM
[1] = molecular target: T1, recombinant human (rh) ECE-1 (Homo sapiens, UniProt P42892); assay: Peptide degradation by rhECE-1; format: biochemical; conditions: inhibitor 100 μM
T1 sequence (P42892 1-770): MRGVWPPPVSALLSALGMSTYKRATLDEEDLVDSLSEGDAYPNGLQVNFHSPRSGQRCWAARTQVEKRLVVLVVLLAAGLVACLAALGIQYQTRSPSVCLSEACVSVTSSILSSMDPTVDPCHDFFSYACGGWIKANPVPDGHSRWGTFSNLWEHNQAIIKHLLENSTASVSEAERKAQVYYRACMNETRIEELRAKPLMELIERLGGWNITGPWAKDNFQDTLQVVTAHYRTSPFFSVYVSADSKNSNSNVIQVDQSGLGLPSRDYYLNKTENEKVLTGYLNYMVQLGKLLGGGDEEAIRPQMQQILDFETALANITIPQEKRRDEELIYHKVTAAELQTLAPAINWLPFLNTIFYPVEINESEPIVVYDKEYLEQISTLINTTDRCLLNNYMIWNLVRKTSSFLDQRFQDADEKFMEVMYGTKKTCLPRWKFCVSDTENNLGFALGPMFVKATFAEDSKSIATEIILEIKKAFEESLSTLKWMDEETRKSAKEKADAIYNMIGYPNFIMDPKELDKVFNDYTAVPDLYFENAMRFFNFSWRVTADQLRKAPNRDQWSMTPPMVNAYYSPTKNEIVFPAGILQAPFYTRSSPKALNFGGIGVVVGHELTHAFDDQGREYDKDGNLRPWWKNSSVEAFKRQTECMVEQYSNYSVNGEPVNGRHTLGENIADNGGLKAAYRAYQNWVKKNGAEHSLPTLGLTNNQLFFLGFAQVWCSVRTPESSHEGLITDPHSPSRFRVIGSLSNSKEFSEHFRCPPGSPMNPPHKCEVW
How it was run: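 Where used, the ECE-1 inhibitor (100 μM) was preincubated with enzyme on ice for 30 min at matching pH before substrate was added. Products were resolved by reversed-phase HPLC and identified by MALDI TOF/TOF mass spectrometry.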

[2] = test system: HEK-CLR-RAMP1+βARR2-GFP cells; assay: Trafficking and colocalization of β-arrestin2-GFP and CLR/RAMP1; format: cell-based, human; conditions: recovery up to 4 h in CGRP-free medium
How it was run: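 HEK-CLR-RAMP1 cells transiently transfected with β-arrestin2-GFP had surface CLR (HA11) and RAMP1 (Myc) labelled. Cells were given CGRP (2 min to 1 h), washed, and recovered in CGRP-free medium for 1–4 h. SM-19712 10 μM, bafilomycin A1 0.15 or 1 μM, or DMSO was preincubated 20–60 min and kept throughout. After PFA fixation and confocal imaging, β-arrestin2/CLR endosomal colocalization coefficient was measured at 4 h recovery.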

SK-N-MC cells = assay: CGRP-induced Ca2+ signaling, desensitization and resensitization; format: cell-based, human; conditions: SM-19712 10 μM
How it was run: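 SK-N-MC cells (endogenous CLR/RAMP1) were loaded with Fura-2AM for [Ca2+]i at 37°C. Single challenge used CGRP 100 nM. Desensitization: CGRP 100 nM or vehicle (1 h, 37°C), wash, CGRP-free recovery (4 h for resensitization), then CGRP 100 nM rechallenge. SM-19712 10 μM or DMSO was preincubated 20–60 min and kept throughout. Response was expressed as % of vehicle-treated cells.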

HEK cells = assay: BK-induced Ca2+ signaling, desensitization and resensitization; format: cell-based, human; conditions: SM-19712 10 μM
How it was run: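 HEK cells with native B2R were loaded with Fura-2AM and [Ca2+]i read at 37°C, on coverslips or in suspension. Cells were preincubated with BK 100 nM or vehicle (10 min, 37°C), washed, recovered 0–120 min, then rechallenged with BK 100 nM. SM-19712 10 μM, bafilomycin A1 0.15 or 1 μM, or DMSO was preincubated 20–60 min and kept in buffers throughout.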

HEK-AT1AR cells = assay: Resensitization of ATII-induced Ca2+ signaling; format: cell-based, human; conditions: SM-19712 10 μM, 20 min and 2 h recovery
How it was run: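 HEK-AT1AR cells were exposed to ATII (100 nM) or vehicle for 1 h at 37°C, washed, and allowed to recover in agonist-free medium at 37°C. They were then rechallenged with ATII (100 nM) while [Ca2+]i was measured. The [Ca2+]i change is expressed as % of the vehicle-pretreated response. Inhibitor (10 μM) or DMSO was preincubated 20–60 min and kept in buffers throughout. Mean ± SE, n ≥ 3.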

HEK-B2R cells = assay: B2R recycling and colocalization with β-arrestin2-GFP; format: cell-based, human; conditions: SM-19712 10 μM
How it was run: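 HEK cells stably expressing HA-tagged B2R or B2R-V2RCT were transiently transfected with β-arrestin2-GFP. Surface receptors were labelled with anti-HA11 (1:100, 30 min, 37°C), then given BK 100 nM for 10 min and recovered in BK-free medium (B2R 1 h; B2R-V2RCT 2 h). SM-19712 10 μM or DMSO was preincubated 20–60 min and kept throughout. Cells were PFA-fixed for confocal imaging; plasma-membrane fraction of fluorescence and colocalization coefficient (0–1) were scored in >20 cells/experiment, n ≥ 3.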

- Effect on rhECE-1 degradation of CGRP ([1]; preincubated with ECE-1 on ice 30 min, pH 5.5): abolished
- Effect on rhECE-1 degradation of BK ([1]; rhECE-1 83 nM, pH 5.5 and 7.4): prevented this degradation
Structure (SMILES): Cc1nn(-c2ccccc2)c(NC(=O)NS(=O)(=O)c2ccc(Cl)cc2)c1C#N.[Na] [SM-19712]
- Effect on resensitization of responses to ATII (A549 cells): did not affect resensitization
- Effect on degradation of internalized 125I-His8-CGRP (HEK-CLR-RAMP1 cells): prevented degradation
- Effect on localization of CLR (RAMP1) and β-arrestin2 during recovery [2]: caused their retention in endosomes
- Effect on response to a single challenge with CGRP ([Ca2+]i) (SK-N-MC cells; CGRP 100 nM): did not affect magnitude or duration
- Effect on desensitization of CGRP-induced Ca2+ signaling (SK-N-MC cells): did not affect desensitization
- Inhibition of resensitization of CGRP-induced Ca2+ signaling (SK-N-MC cells; 4 h recovery): 33%
- Effect on response to a single BK challenge ([Ca2+]i) (HEK cells; BK 100 nM, thiorphan 1 μM, phosphoramidon 1 μM): did not affect responses to a single BK challenge
- Effect on desensitization of BK-induced Ca2+ signaling (HEK cells; bafilomycin A1 0.15 or 1 μM): had no effect
- Effect on resensitization of BK-induced Ca2+ signaling (HEK cells; bafilomycin A1 0.15 or 1 μM, 0–120 min recovery): had no effect
- Effect on resensitization of ATII-induced Ca2+ signaling (HEK-AT1AR cells): did not affect resensitization at either time
- Effect on colocalization coefficient of β-arrestin2 and B2R (HEK-B2R cells; 1 h recovery): did not affect colocalization with B2R
- Reduction of recycling of B2R (HEK-B2R cells; BK 100 nM 10 min, 1 h recovery): < 10%
- Effect on BK-induced trafficking of B2R and β-arrestin2 (HEK-B2R cells; BK 100 nM 10 min, 60 min recovery): did not affect this trafficking
